Values after ≈ are worked out from the molar mass of the structure shown.
Key:
Homo sapiens = species: Homo sapiens; assay: Stabilization of 5'Dabcyl/3'FAM labeled human telomeric sequence G-quadruplex DNA assessed as increase in melting temperature at 2.5 uM pretreated for 5 mins at 30 degreeC followed by 5 mins incubation at 95 degreeC by fluorescence assay
In short: (§1)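 FRET melting in LiP buffer (10 mM LiOH, 50 mM KCl, pH 7.0 with H3PO4), ex 488 nm, em 520 nm. Samples were held 5 min at 30 °C, heated at 1 °C/min to 95 °C, held 5 min, then re-annealed. Tm came from first derivatives; ΔTm = shift with ligand at 2.5; at least three runs.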

[1] = Stabilization of 5'Dabcyl/3'FAM labeled duplex DNA (unknown origin) assessed as increase in melting temperature at 2.5 uM pretreated for 5 mins at 30 degreeC followed by 5 mins incubation at 95 degreeC by fluorescence assay; in short: as §1
[2] = target: DNA topoisomerase 2-alpha (Homo sapiens, UniProt P11388); assay: Inhibition of human topoisomerase-2alpha-mediated relaxation of supercoiled pBR322 DNA after 1 hr by ethidium bromide staining based agarose gel electrophoresis
Sequence of DNA topoisomerase 2-alpha (P11388 whole entry): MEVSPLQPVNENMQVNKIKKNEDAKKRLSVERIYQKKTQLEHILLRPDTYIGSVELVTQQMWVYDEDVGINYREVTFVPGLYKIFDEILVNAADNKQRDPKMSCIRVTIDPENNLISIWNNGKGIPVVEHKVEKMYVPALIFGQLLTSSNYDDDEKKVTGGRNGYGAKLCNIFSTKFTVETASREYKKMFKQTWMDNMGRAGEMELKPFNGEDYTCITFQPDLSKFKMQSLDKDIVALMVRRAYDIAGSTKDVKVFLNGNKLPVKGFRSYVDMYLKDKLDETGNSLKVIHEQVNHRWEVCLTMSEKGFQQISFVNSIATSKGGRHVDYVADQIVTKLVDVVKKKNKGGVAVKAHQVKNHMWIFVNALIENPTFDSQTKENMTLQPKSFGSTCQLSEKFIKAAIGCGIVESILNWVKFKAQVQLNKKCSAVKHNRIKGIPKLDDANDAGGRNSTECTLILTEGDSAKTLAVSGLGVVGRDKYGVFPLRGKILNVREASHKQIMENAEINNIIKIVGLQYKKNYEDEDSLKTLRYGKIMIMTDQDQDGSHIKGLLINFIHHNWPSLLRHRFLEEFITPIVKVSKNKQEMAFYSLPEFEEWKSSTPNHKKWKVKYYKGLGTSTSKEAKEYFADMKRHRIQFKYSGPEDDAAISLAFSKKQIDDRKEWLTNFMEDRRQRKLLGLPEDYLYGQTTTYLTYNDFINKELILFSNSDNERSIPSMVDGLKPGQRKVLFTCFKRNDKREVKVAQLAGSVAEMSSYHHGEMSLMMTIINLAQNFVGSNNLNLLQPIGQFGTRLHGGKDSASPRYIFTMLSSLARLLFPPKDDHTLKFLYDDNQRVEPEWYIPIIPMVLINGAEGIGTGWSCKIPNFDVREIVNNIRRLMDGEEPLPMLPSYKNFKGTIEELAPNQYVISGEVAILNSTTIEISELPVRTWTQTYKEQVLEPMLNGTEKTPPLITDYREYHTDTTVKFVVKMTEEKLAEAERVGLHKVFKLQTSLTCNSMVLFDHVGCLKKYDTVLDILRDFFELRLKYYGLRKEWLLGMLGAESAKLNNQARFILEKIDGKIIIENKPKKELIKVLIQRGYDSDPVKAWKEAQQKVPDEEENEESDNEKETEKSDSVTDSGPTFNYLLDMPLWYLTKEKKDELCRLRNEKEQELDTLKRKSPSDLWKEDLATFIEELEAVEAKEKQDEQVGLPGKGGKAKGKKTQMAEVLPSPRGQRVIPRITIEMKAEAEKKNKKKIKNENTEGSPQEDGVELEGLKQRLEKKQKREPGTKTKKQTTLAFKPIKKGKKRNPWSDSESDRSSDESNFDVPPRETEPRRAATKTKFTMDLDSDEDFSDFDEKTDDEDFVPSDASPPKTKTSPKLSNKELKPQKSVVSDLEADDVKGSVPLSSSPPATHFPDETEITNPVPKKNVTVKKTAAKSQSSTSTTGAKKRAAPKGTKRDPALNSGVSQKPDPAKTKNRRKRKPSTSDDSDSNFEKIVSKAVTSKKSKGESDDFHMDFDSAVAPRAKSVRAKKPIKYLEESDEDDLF
In short: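 Supercoiled pBR322 was incubated with compound (0.5–100) and 1 U human topoisomerase IIα in enzyme buffer for 1 h at 37 °C. Reactions were stopped with Tris/EDTA/NaCl loading buffer (pH 8.0) and run on 1% agarose in TAE with 0.1% SDS (4.9 V/cm, 90 min), then stained with ethidium bromide. IC50 is the concentration reducing relaxation activity by 50%.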

Thermus aquaticus = assay: Inhibition of Thermus aquaticus DNA polymerase-mediated amplification of fragment of pBR322 by PCR
In short: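 PCR amplification of a pBR322 fragment by Taq polymerase with increasing compound (0.25–40) for 25 cycles: 94 °C, 58 °C and 72 °C, 30 s each. Products were run on 2% agarose in 0.5X TBE (4.2 V/cm, 1.5 h) and stained with ethidium bromide. IC50 is the concentration halving activity; MIC is the lowest concentration that suppresses activity.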

| ΔTm (Homo sapiens) | ΔTm [1] | IC50 [2] | MIC (Thermus aquaticus) | SMILES |
| --- | --- | --- | --- | --- |
| 20.5 °C | 8.4 °C | 6 µM | 10 µM (≈ 6.21 µg/mL) | COc1ccccc1CNCCCN1C(=O)c2ccc3c4c(ccc(c24)C1=O)C(=O)N(CCCNCc1ccccc1OC)C3=O |
| 16.3 °C | 12.2 °C |  |  | COc1ccccc1CNCCCN1C(=O)c2ccc3c4c(ccc(c24)C1=O)C(=O)N(CCCNCCCNCCCN)C3=O |
| 13.1 °C | 12.6 °C |  |  | COc1ccc(CNCCCN2C(=O)c3ccc4c5c(ccc(c35)C2=O)C(=O)N(CCCNCCCCNCCCN)C4=O)c(OC)c1OC |
